According to ChEMBL document CHEMBL4414577, “Discovery of Pyrrolo[2,3-b]pyridine (1,7-Dideazapurine) Nucleoside Analogues as Anti-Trypanosoma cruzi Agents” (J Med Chem, 2019):
Calls of active or inactive are those of the source. No cut-off for these calls is given here.

Columns and labels:
[1] = system: Trypanosoma cruzi; assay: In vivo antitrypanosomal activity against Trypanosoma cruzi Y trypomastigotes infected in Swiss mouse assessed as reduction in parasitemia at 25 mg/kg, po administered twice daily for 5 days with 2 days interval for 3 cycles and measured 9 days post-infection by light microscopy relative to control; type: functional; set-up: scale not given: the % may be the effect or the level left
Method in brief: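 Male Swiss Webster mice infected i.p. with 10⁴ Y-strain bloodstream trypomastigotes; six per group. Oral gavage from 5 dpi for 15 days (three 5-day rounds, 2 days off): test compound 25 mg/kg b.i.d., benznidazole 100 mg/kg s.i.d. Parasites counted in 5 μL tail blood to 30 dpi; mortality followed to 53 dpi.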

[2] = Drug metabolism in rat liver microsomes assessed as CYP450-mediated metabolism by measuring parent compound remaining at 5 uM incubated for 60 mins in presence of NADPH by UPLC-MS analysis; type: ADME; conditions: read-out: Stability
Method in brief: (§1)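 Compound incubated with male mouse, rat, dog or pooled human S9 fractions, with NADPH (phase I) or […], sampled at 0, 15, 30 and 60 min. Read-out is percent parent remaining. Two independent experiments of two biological replicates; diclofenac and fluconazole used as assay controls.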

[3] = Drug metabolism in rat liver microsomes assessed as UGT-mediated metabolism by measuring compound remaining at 5 uM measured immediately in presence of UDPGA by UPLC-MS analysis; type: ADME; conditions: read-out: Stability; method in brief: as §1
[4] = Toxicity in Swiss Webster mouse infected with Trypanosoma cruzi Y trypomastigotes assessed as body weight loss at 25 mg/kg, po administered twice daily via gavage for 5 days starting from 5 days post-infection and measured daily up to 40 days post-infection; type: organism-based; conditions: in vivo
Method in brief: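 Male Swiss Webster mice were infected i.p. with 10⁴ Y-strain trypomastigotes and treated by oral gavage for 5 days from 5 dpi. Regimens were 25 mg/kg b.i.d. (10% EtOH/citrate vehicle) or benznidazole 100 mg/kg s.i.d. Body weight and visual clinical signs were monitored, with daily mortality checks up to 40 dpi. There were six mice per group.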

[5] = Drug metabolism in mouse liver microsomes assessed as CYP450-mediated metabolism by measuring parent compound remaining at 5 uM incubated for 30 mins in presence of NADPH by UPLC-MS analysis; type: ADME; conditions: read-out: Stability; method in brief: as §1
[6] = system: Trypanosoma cruzi; assay: In vivo antitrypanosomal activity against Trypanosoma cruzi Y trypomastigotes infected in Swiss mouse assessed as mouse survival at 25 mg/kg, po administered twice daily via gavage for 5 days starting from 5 days post-infection and measured daily up to 40 days post-infection; type: functional, organism-based
Method in brief: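 Male Swiss Webster mice (18-20 g, 4-5 weeks) infected i.p. with 10⁴ Y-strain bloodstream trypomastigotes; six per group. Oral gavage from 5 dpi for 5 consecutive days: test compound at 25 mg/kg b.i.d. (2.0 mg/mL in 10% EtOH, 0.1 M citrate pH 3.02), benznidazole at 100 mg/kg s.i.d. Parasites counted in 5 μL tail blood to 30 dpi; mortality followed daily to 40 dpi.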

[7] = system: L929; assay: Cytotoxicity against mouse L929 cells assessed as reduction in cell viability; type: cell-based
[8] = molecular target: T1, Cytochrome P450 (Homo sapiens, UniProt P04798+P05177+P05181+P08684+P10632+P10635+P11509+P11712+P13584+P20813+P20815+P20853+P24462+P24903+P33260+P33261+P51589+P78329+P98187+Q02928+Q08477+Q16678+Q16696+Q5TCH4+Q6VVX0+Q7Z449+Q8TAV3+Q96SQ9+Q9HB55); assay: Drug metabolism in human liver S9 fraction assessed as CYP450-mediated metabolism by measuring parent compound remaining at 5 uM measured immediately in presence of NADPH by UPLC-MS analysis; type: ADME, subcellular; conditions: read-out: Stability; method in brief: as §1
[9] = Drug metabolism in dog liver microsomes assessed as UGT-mediated metabolism by measuring compound remaining at 5 uM measured immediately in presence of UDPGA by UPLC-MS analysis; type: ADME, Canis lupus familiaris; conditions: read-out: Stability; method in brief: as §1
[10] = Drug metabolism in mouse liver microsomes assessed as UGT-mediated metabolism by measuring compound remaining at 5 uM measured immediately in presence of UDPGA by UPLC-MS analysis; type: ADME; conditions: read-out: Stability; method in brief: as §1
[11] = Drug metabolism in dog liver microsomes assessed as CYP450-mediated metabolism by measuring parent compound remaining at 5 uM incubated for 15 mins in presence of NADPH by UPLC-MS analysis; type: ADME, Canis lupus familiaris; conditions: read-out: Stability; method in brief: as §1
[12] = Drug metabolism in dog liver microsomes assessed as CYP450-mediated metabolism by measuring parent compound remaining at 5 uM incubated for 30 mins in presence of NADPH by UPLC-MS analysis; type: ADME, Canis lupus familiaris; conditions: read-out: Stability; method in brief: as §1
[13] = molecular target: UDP-glucuronosyltransferases (UGTs) (Homo sapiens, UniProt O60656+O75310+O75795+P06133+P0DTE4+P0DTE5+P16662+P19224+P22309+P22310+P35503+P35504+P36537+P54855+Q6UWM9+Q9BY64+Q9HAW7+Q9HAW8+Q9HAW9); assay: Drug metabolism in human liver S9 fraction assessed as UGT-mediated metabolism by measuring compound remaining at 5 uM incubated for 30 mins in presence of UDPGA by UPLC-MS analysis; type: ADME, subcellular; conditions: read-out: Stability; method in brief: as §1
[14] = Drug metabolism in mouse liver microsomes assessed as CYP450-mediated metabolism by measuring parent compound remaining at 5 uM incubated for 15 mins in presence of NADPH by UPLC-MS analysis; type: ADME; conditions: read-out: Stability; method in brief: as §1
[15] = system: Trypanosoma cruzi; assay: Antitrypanosomal activity against Trypanosoma cruzi Tulahuen CL2 amastigotes infected in human MRC5 SV2 cells incubated for 7 days by chlorophenol red beta-D-galactopyranoside substrate based spectrophotometric assay; type: functional, organism-based; conditions: Tulahuen CL2, MRC-5 SV2, 168 h
Method in brief: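 Intracellular amastigotes of β-galactosidase-expressing Tulahuen strain grown in MRC-5 fibroblast host cells. EC50 in μM given as mean and SEM of two or three independent experiments; some values come from a single determination.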

[16] = system: Trypanosoma cruzi; assay: In vivo antitrypanosomal activity against Trypanosoma cruzi Y trypomastigotes infected in Swiss mouse assessed as reduction in parasitemia at 25 mg/kg, po administered twice daily for 5 days with 2 days interval for 3 cycles in presence of cyclophosphamide by light microscopy; type: functional, organism-based
Method in brief: (§2)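 Infected mice were dosed orally at 25 mg/kg b.i.d. from 5 dpi, either for 5 days or for 15 days (3 × 5 days, 2 days apart). Mice with negative parasitemia up to 30 days post-treatment then received cyclophosphamide i.p. at 50 mg/kg/day. This was given in three cycles of 4 days, each followed by 3 drug-free days. Tail-vein blood parasitemia was then read by light microscopy.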

[17] = Drug metabolism in mouse liver microsomes assessed as UGT-mediated metabolism by measuring compound remaining at 5 uM incubated for 60 mins in presence of UDPGA by UPLC-MS analysis; type: ADME; conditions: read-out: Stability; method in brief: as §1
[18] = Drug metabolism in rat liver microsomes assessed as CYP450-mediated metabolism by measuring parent compound remaining at 5 uM measured immediately in presence of NADPH by UPLC-MS analysis; type: ADME; conditions: read-out: Stability; method in brief: as §1
[19] = system: Trypanosoma cruzi; assay: In vivo antitrypanosomal activity against Trypanosoma cruzi Y trypomastigotes infected in Swiss mouse assessed as reduction in parasitemia at 25 mg/kg, po administered twice daily via gavage for 5 days starting from 5 days post-infection in presence of cyclophosphamide by light microscopic method; type: functional, organism-based; method in brief: as §2
[20] = molecular target: T1, Cytochrome P450; assay: Drug metabolism in human liver S9 fraction assessed as CYP450-mediated metabolism by measuring parent compound remaining at 5 uM incubated for 60 mins in presence of NADPH by UPLC-MS analysis; type: ADME, subcellular; conditions: read-out: Stability; method in brief: as §1

remaining at 1 h, 5 µM [2]: 85%
remaining at 0 min, 5 µM [3]: 100%
remaining at 0.5 h, 5 µM [5]: 95%
remaining at 0 min, 5 µM [8]: 100%
remaining at 0 min, 5 µM [9]: 100%
remaining at 0 min, 5 µM [10]: 100%
remaining at 0.25 h, 5 µM [11]: 97%
remaining at 0.5 h, 5 µM [12]: 96%
remaining at 0.5 h, 5 µM [13]: 99%
remaining at 0.25 h, 5 µM [14]: 96%
remaining at 1 h, 5 µM [17]: 101%
remaining at 0 min, 5 µM [18]: 100%
remaining at 1 h, 5 µM [20]: 92%
Compound: Nc1ccnc2c1c(I)cn2[C@@H]1O[C@H](CO)[C@@H](O)[C@H]1O
Activity [1]: 100%
Activity [4]: Non-Toxic
Activity [6]: Active
EC50 [7]: > 200000 nM
EC50 [15]: 40 nM
Activity [16]: inactive
Activity [19]: inactive
